From ChEMBL document CHEMBL3091303, “1,3-Dialkyl-substituted tetrahydropyrimido[1,2-f]purine-2,4-diones as multiple target drugs for the potential treatment of neurodegenerative diseases” (Bioorg Med Chem, 2013)

Key:
[1] = biological target: T1, Amine oxidase [flavin-containing] B (Homo sapiens, UniProt P27338); assay: Inhibition of human MAO-B
T1 sequence (P27338 whole entry): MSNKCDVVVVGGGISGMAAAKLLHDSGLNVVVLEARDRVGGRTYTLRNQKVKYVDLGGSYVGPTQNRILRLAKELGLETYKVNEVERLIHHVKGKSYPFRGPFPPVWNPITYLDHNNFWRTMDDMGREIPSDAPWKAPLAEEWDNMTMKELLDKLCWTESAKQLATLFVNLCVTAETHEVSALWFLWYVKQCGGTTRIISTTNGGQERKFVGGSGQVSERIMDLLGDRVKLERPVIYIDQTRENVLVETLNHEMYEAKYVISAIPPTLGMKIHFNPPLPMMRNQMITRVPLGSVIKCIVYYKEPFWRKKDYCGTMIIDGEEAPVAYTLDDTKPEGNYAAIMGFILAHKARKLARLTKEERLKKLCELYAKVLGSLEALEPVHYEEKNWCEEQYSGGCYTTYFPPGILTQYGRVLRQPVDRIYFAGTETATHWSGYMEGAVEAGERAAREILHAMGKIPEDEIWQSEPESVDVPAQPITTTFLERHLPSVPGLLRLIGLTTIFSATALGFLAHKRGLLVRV

[2] = biological target: T2, Amine oxidase [flavin-containing] A (Homo sapiens, UniProt P21397); assay: Inhibition of human MAO-A
T2 sequence (P21397 whole entry): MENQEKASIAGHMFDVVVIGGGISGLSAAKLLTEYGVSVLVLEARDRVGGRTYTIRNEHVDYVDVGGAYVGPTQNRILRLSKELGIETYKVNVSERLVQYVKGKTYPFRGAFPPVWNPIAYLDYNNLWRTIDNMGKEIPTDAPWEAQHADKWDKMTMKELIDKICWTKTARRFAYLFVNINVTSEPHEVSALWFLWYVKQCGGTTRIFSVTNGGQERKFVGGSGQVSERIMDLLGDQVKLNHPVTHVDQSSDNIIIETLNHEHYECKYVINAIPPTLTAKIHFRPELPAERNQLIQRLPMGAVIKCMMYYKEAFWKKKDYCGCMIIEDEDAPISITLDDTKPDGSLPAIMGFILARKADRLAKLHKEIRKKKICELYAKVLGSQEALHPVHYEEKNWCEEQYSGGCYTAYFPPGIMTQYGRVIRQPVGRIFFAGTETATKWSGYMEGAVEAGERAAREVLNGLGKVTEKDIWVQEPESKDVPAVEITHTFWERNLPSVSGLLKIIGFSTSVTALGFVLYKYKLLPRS
Method in brief: (§1)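 Human MAO-A and MAO-B inhibition, screened first at a test concentration of 10 µM.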

[3] = biological target: T3, MAO-A (amine oxidase [flavin-containing] A) (Homo sapiens, UniProt P21397); assay: Inhibition of human MAO-A at 10 uM relative to control; method in brief: as §1
T3 sequence (P21397 whole entry): T2 sequence (P21397 whole entry)

Adenosine receptor A3 = biological target: T4, Adenosine receptor A3 (Homo sapiens, UniProt P0DMS8); assay: Displacement of [3H]PSB-11 from human adenosine A3 receptor expressed in CHO cells; assay type: cell-based
T4 sequence (P0DMS8 whole entry): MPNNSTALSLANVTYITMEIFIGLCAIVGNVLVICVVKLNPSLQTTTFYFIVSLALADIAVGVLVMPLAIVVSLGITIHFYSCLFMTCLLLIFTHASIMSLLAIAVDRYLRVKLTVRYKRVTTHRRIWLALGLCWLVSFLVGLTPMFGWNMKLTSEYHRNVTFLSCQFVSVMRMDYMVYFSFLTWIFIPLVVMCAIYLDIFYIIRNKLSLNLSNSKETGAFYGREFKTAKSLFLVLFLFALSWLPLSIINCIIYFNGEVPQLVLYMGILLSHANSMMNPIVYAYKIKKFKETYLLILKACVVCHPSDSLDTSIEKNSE

[4] = biological target: T5, Adenosine receptor A2b (Homo sapiens) (UniProt P29275); assay: Displacement of [3H]PSB-603 from human adenosine A2B receptor relative to control; set-up: concentration or dose not given beside the values; conditions: concentration not given here
T5 sequence (whole entry): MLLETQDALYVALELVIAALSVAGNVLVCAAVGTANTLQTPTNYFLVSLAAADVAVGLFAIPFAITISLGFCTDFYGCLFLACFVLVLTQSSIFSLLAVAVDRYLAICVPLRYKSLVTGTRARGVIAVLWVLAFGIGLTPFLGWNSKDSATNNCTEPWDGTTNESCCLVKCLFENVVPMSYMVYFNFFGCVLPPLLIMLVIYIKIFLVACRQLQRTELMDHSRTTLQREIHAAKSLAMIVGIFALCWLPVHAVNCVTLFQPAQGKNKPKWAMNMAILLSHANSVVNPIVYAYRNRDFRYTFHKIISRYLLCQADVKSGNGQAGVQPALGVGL

Adenosine receptor A2a = Adenosine receptor A2a (Rattus norvegicus, UniProt P30543); assay: Displacement of [3H]MSX-2 from adenosine A2A receptor in rat brain striatum; assay type: tissue-based
Sequence of Adenosine receptor A2a (P30543 whole entry): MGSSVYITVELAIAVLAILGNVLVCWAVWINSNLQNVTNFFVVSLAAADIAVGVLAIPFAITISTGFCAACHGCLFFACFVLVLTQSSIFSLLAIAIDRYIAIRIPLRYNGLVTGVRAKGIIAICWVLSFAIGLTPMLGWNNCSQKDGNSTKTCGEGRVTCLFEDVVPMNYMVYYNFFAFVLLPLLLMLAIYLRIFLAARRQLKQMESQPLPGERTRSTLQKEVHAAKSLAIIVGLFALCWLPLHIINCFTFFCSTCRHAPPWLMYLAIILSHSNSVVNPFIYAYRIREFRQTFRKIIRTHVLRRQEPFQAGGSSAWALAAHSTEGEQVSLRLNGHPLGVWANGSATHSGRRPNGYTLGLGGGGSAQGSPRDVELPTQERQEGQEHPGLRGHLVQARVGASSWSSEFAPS

Adenosine receptor A2b = biological target: T6, Adenosine receptor A2b (Homo sapiens, UniProt P29275); assay: Displacement of [3H]PSB-603 from human adenosine A2B receptor
T6 sequence (P29275 whole entry): T5 sequence (whole entry)

Adenosine receptor A1 [5] = biological target: T7, Adenosine receptor A1 (Homo sapiens, UniProt P30542); assay: Displacement of [3H]CCPA from human adenosine A1 receptor expressed in CHO cells; assay type: cell-based
T7 sequence (P30542 whole entry): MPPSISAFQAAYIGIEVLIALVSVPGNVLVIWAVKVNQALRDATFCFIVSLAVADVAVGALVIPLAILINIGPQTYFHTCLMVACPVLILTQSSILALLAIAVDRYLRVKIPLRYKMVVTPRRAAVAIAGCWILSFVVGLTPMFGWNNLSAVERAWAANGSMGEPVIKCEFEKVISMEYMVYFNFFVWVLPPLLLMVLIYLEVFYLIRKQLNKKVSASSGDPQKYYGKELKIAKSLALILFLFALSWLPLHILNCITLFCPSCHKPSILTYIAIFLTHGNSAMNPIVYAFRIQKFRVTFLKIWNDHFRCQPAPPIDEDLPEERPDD
Method in brief: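 Radioligand binding to human receptors recombinantly expressed in Chinese hamster ovary (CHO) cells. Results are Ki, or % inhibition of radioligand binding at the indicated concentration.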

Adenosine receptor A1 [6] = biological target: T8, Adenosine receptor A1 (Rattus norvegicus, UniProt P25099); assay: Displacement of [3H]CCPA from adenosine A1 receptor in rat brain cortex; assay type: tissue-based
T8 sequence (P25099 whole entry): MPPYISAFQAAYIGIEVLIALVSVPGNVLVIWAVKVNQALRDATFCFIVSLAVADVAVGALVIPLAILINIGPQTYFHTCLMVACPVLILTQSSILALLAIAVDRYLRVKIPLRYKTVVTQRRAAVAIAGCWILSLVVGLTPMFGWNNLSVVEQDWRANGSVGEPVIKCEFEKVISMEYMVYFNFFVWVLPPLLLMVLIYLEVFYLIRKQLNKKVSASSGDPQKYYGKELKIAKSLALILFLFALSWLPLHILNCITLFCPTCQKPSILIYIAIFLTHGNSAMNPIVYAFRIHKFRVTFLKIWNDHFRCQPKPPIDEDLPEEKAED
Method in brief: (§2)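 Radioligand binding to rat A1 receptors in rat brain cortical membrane preparations. Values are given as Ki, or as % inhibition of radioligand binding at the indicated concentration.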

[7] = biological target: T9, MAO-B (amine oxidase [flavin-containing] B) (Homo sapiens, UniProt P27338); assay: Inhibition of human MAO-B at 10 uM relative to control; method in brief: as §1
T9 sequence (P27338 whole entry): T1 sequence (P27338 whole entry)

[8] = biological target: T10, Adenosine receptor A3 (Homo sapiens) (UniProt P0DMS8); assay: Displacement of [3H]PSB-11 from human adenosine A3 receptor expressed in CHO cells relative to control; assay type: cell-based; set-up: concentration or dose not given beside the values; conditions: concentration not given here
T10 sequence (whole entry): T4 sequence (P0DMS8 whole entry)

[9] = biological target: T11, Adenosine receptor A1 (Rattus norvegicus) (UniProt P25099); assay: Displacement of [3H]CCPA from adenosine A1 receptor in rat brain cortex relative to control; assay type: tissue-based; set-up: concentration or dose not given beside the values; conditions: concentration not given here; method in brief: as §2
T11 sequence (whole entry): T8 sequence (P25099 whole entry)

Row | IC50 [1] | IC50 [2] | inhibition at 10 µM [3] | Ki (Adenosine receptor A3) | inhibition [4] | Ki (Adenosine receptor A2a) | Ki (Adenosine receptor A2b) | Ki (Adenosine receptor A1 [5]) | Ki (Adenosine receptor A1 [6]) | inhibition at 10 µM [7] | inhibition [8] | inhibition [9] | Compound
1 | 3.26 µM | > 10 µM | 28% | 3.03 µM | 20% | 1.83 µM | > 1 µM | 3.92 µM | 0.506 µM |  |  |  | CCn1c(=O)c2c(nc3n2CCCN3CCc2ccccc2OC)n(CC)c1=O
2 | 10 µM |  |  | > 10 µM | 11% | 1.88 µM | > 1 µM | 6.65 µM | 0.545 µM | 48% | 29% |  | CCn1c(=O)c2c(nc3n2CCCN3c2ccc(F)cc2)n(CC)c1=O
3 | > 10 µM |  |  | > 1 µM | 1% | 6.22 µM | > 0.3 µM |  | 1.83 µM | 21% | 4% |  | C#CCn1c(=O)c2c(nc3n2CCCN3Cc2cccnc2)n(C)c1=O
4 | > 10 µM |  |  | > 10 µM | 6% | 3.87 µM | > 1 µM |  | > 10 µM | 25% | 24% | 14% | CCn1c(=O)c2c(nc3n2CCCN3CCc2cc(OC)c(OC)c(OC)c2)n(CC)c1=O
5 | 0.0629 µM | > 10 µM | 10% | > 10 µM | 5% | 3.69 µM | > 1 µM |  | 4.01 µM |  | 30% |  | Cn1c(=O)c2c(nc3n2CCCN3Cc2ccc(Cl)c(Cl)c2)n(C)c1=O
6 | 2.98 µM | > 10 µM | 5% | 0.541 µM | 15% | 7.31 µM | > 1 µM |  | > 1.5 µM |  |  | 23% | CCCn1c(=O)c2c(nc3n2CCCN3CC(=O)N2CCN(Cc3ccc(C(F)(F)F)cc3)CC2)n(CCC)c1=O
7 | 4.96 µM | > 10 µM | 15% | > 10 µM | -4% | 3.76 µM | > 1 µM |  | 4.42 µM |  | 33% |  | Cn1c(=O)c2c(nc3n2CCCN3c2cccc(Cl)c2)n(C)c1=O
8 | 10 µM | > 10 µM | 11% |  | 7% | 3.03 µM |  | 10.2 µM | 0.555 µM | 50% |  |  | C#CCn1c(=O)c2c(nc3n2CCCN3Cc2ccc(OC)cc2)n(C)c1=O
9 | 10 µM | > 10 µM | 5% |  | 17% | 1.48 µM | > 1 µM |  | 5.22 µM | 64% |  |  | C#CCn1c(=O)c2c(nc3n2CCCN3c2ccc(C(C)C)cc2)n(C)c1=O
10 | > 10 µM |  |  | > 10 µM |  | 9.42 µM | > 1 µM |  | > 1.5 µM | 30% | 23% | -1% | Cn1c(=O)c2c(nc3n2CCCN3CC(=O)N2CCN(Cc3ccc(Cl)cc3)CC2)n(C)c1=O
11 | 3.72 µM | > 10 µM | -3% | > 10 µM | 3% | 1.7 µM | > 1 µM | 1.04 µM | 0.321 µM |  | 37% |  | CCn1c(=O)c2c(nc3n2CCCN3C2CCCCC2)n(CC)c1=O
12 | > 10 µM |  |  | > 1 µM | -2% | 0.723 µM | > 1 µM |  | > 10 µM | 29% | 5% | 18% | C#CCn1c(=O)c2c(nc3n2CCCN3CCc2cc(OC)c(OC)c(OC)c2)n(C)c1=O
13 | > 10 µM |  |  | 3.41 µM | 29% | 2.65 µM | > 1 µM |  | > 10 µM | 33% |  | 31% | CCn1c(=O)c2c(nc3n2CCCN3CCc2cccc(OC)c2)n(CC)c1=O
14 | 6.39 µM | > 10 µM | 4% | 6.8 µM | 21% | 5.37 µM | > 1 µM |  | 1.24 µM |  |  |  | CCn1c(=O)c2c(nc3n2CCCN3c2cccc(OC)c2)n(CC)c1=O
15 | 5.87 µM | > 10 µM | 4% | > 10 µM | 15% | 1.88 µM | > 1 µM |  | > 10 µM |  | 32% | 35% | CCn1c(=O)c2c(nc3n2CCCN3CCc2ccc(OC)c(OC)c2)n(CC)c1=O
16 | > 10 µM |  |  | > 1 µM | 0% | 8.22 µM | > 1 µM |  | > 1.5 µM | 15% | 28% | 17% | CCCn1c(=O)c2c(nc3n2CCCN3CC(=O)N2CCN(Cc3ccccc3)CC2)n(CCC)c1=O
17 | > 10 µM |  |  | > 1 µM | 9% | 2.04 µM | > 1 µM | 9.65 µM | 0.228 µM | 30% | 28% |  | C#CCn1c(=O)c2c(nc3n2CCCN3c2cc(OC)cc(OC)c2)n(C)c1=O
18 |  | > 10 µM | 23% |  |  |  |  |  |  |  |  |  | Cn1c(=O)c2c(nc(/C=C/c3cccc(Cl)c3)n2C)n(C)c1=O
